# ChEMBL document CHEMBL4477218 (J Med Chem, 2016)
# Tests used:
# Type in all cases: functional
# [1] = system: Staphylococcus aureus; assay: Antibacterial activity against TMP/methicillin-resistant Staphylococcus aureus harboring DHFR F98Y/H149R double mutant after 18 hrs by CLSI M100-S16 method
# In short: (§1)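 Broth microdilution per CLSI guideline in Isosensitest broth, final inoculum 5 x 10^5 CFU/mL, 18 h at 37 °C. Growth read at A600. MIC taken as the lowest inhibitor concentration visually inhibiting growth, confirmed colorimetrically with Presto Blue. Isosensitest broth with 10 µg/mL thymidine used to check off-target antibacterial activity. Mutant strains were selected on agar containing 6x MIC of an earlier propargyl-linked antifolate and sequenced.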
# [2] = system: Staphylococcus aureus; assay: Antibacterial activity against TMP/methicillin-resistant Staphylococcus aureus ATCC 43300 after 18 hrs by CLSI M100-S16 method; conditions: ATCC 43300, 18 h; in short: as §1
# [3] = system: Staphylococcus aureus; assay: Antibacterial activity against TMP/methicillin-resistant Staphylococcus aureus harboring DHFR H30N/F98Y double mutant after 18 hrs by CLSI M100-S16 method; in short: as §1
# [4] = system: Staphylococcus aureus; assay: Antibacterial activity against TMP/methicillin-resistant Staphylococcus aureus harboring DHFR H30N mutant after 18 hrs by CLSI M100-S16 method; in short: as §1
# [5] = system: Staphylococcus aureus; assay: Antibacterial activity against TMP/methicillin-resistant Staphylococcus aureus harboring DHFR H149R mutant after 18 hrs by CLSI M100-S16 method; in short: as §1
# [6] = system: Staphylococcus aureus; assay: Antibacterial activity against TMP/methicillin-resistant Staphylococcus aureus harboring DHFR F98Y mutant after 18 hrs by CLSI M100-S16 method; in short: as §1
Compound,MIC [1],MIC [2],MIC [3],MIC [4],MIC [5],MIC [6]
CCc1nc(N)nc(N)c1C#CC(C)c1cc(OC)cc(-c2ccncc2)c1 (centres undefined),80 µg/mL,0.0781 µg/mL,20 µg/mL,2.5 µg/mL,2.5 µg/mL,2.5 µg/mL
CCc1nc(N)nc(N)c1C#CC(C)c1cc(-c2ccncc2)ccc1OC (centres undefined),40 µg/mL,0.625 µg/mL,20 µg/mL,2.5 µg/mL,2.5 µg/mL,2.5 µg/mL
CCc1nc(N)nc(N)c1C#CCc1cc(-c2ccc(C(=O)O)cc2)ccc1OC,> 50 µg/mL,0.0195 µg/mL,6.25 µg/mL,0.156 µg/mL,0.156 µg/mL,0.156 µg/mL
CCc1nc(N)nc(N)c1C#C[C@H](C)c1cc(OC)cc(-c2ccc(C(=O)O)cc2)c1,2.5 µg/mL,0.0098 µg/mL,–,–,0.0391 µg/mL,0.0781 µg/mL
CCc1nc(N)nc(N)c1C#C[C@@H](C)c1cc(OC)cc(-c2ccc(C(=O)O)cc2)c1,1.25 µg/mL,0.0098 µg/mL,1.25 µg/mL,0.0781 µg/mL,0.0781 µg/mL,–
CCc1nc(N)nc(N)c1C#CCc1cc(OC)cc(-c2ccc(C(=O)O)cc2)c1,10 µg/mL,0.0195 µg/mL,5 µg/mL,0.156 µg/mL,0.156 µg/mL,0.156 µg/mL
CCc1nc(N)nc(N)c1C#C[C@H](C)c1cc(-c2ccc(C(=O)O)cc2)ccc1OC,> 40 µg/mL,0.0391 µg/mL,> 40 µg/mL,0.156 µg/mL,0.0781 µg/mL,0.156 µg/mL
CCc1nc(N)nc(N)c1C#C[C@H](C)c1cc2c(c(-c3ccncc3)c1)OCO2,20 µg/mL,0.0195 µg/mL,20 µg/mL,2.5 µg/mL,2.5 µg/mL,1.25 µg/mL
CCc1nc(N)nc(N)c1C#C[C@H](C)c1cc(OC)cc(-c2ccncc2)c1,20 µg/mL,0.0391 µg/mL,40 µg/mL,0.625 µg/mL,0.625 µg/mL,0.625 µg/mL
CCc1nc(N)nc(N)c1C#CC(C)c1cc2c(c(-c3ccncc3)c1)OCO2 (centres undefined),40 µg/mL,0.0781 µg/mL,40 µg/mL,5 µg/mL,5 µg/mL,1.25 µg/mL
CCc1nc(N)nc(N)c1C#CCc1cc(OC)c(OC)c(-c2ccncc2)c1,40 µg/mL,0.0195 µg/mL,20 µg/mL,0.625 µg/mL,0.625 µg/mL,0.625 µg/mL
CCc1nc(N)nc(N)c1C#C[C@@H](C)c1cc(-c2ccncc2)ccc1OC,20 µg/mL,0.0195 µg/mL,10 µg/mL,0.625 µg/mL,1.25 µg/mL,1.25 µg/mL
